The values below come from BindingDB's records for doi:10.1021/jm00346a020 (1982).

The first assay concerns the target T1, Dihydrofolate reductase (Gallus gallus, UniProt P00378).
T1 sequence (P00378 whole entry): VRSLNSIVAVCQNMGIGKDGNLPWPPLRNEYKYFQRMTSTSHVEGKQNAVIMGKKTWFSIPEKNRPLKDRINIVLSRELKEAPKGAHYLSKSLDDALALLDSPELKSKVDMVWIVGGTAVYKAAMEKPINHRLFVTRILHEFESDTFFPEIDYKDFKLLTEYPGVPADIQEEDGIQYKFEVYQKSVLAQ
Briefly: Inhibitory activity against chicken dihydrofolate reductase at pH 7.2.
As for `CCCCOCc1cccc(Cc2cnc(N)nc2N)c1`, affinity was put at a Ki of 6.76 µM. This counts as single-digit micromolar.
On the same count and under the same terms, the value for `Nc1ncc(Cc2cccc(I)c2)c(N)n1` was 16.2 µM; that for `Nc1ncc(Cc2ccc([N+](=O)[O-])cc2)c(N)n1` was 42.7 µM.
Take `Nc1ncc(Cc2ccccc2)c(N)n1`: the inhibition constant Ki was 19.5 µM.
The same measure, in the same setting: for `COCCOc1c(OC)cc(Cc2cnc(N)nc2N)cc1OC` [5-[3,5-Dimethoxy-4-(2-methoxy-ethoxy)-benzyl]-pyrimidine-2,4-diamine] the value was 229 µM; for `Cc1cccc(Cc2cnc(N)nc2N)c1`, 19.1 µM; for `Nc1ncc(Cc2cccc(F)c2)c(N)n1`, 20 µM.
On the same count and under the same terms, for `Nc1ncc(Cc2ccc(OC(F)(F)F)cc2)c(N)n1` the value was 55 µM.
Still for that read-out and setting: for `CN(C)c1ccc(Cc2cnc(N)nc2N)cc1` the value was 97.7 µM.
As for `COc1ccc(Cc2cnc(N)nc2N)cc1C(F)(F)F`, the Ki came out at 10.2 µM.
`Nc1ncc(Cc2ccc(F)cc2)c(N)n1` returned a Ki of 16.2 µM.
Same read-out and setting: for `CC(=O)Nc1ccc(Cc2cnc(N)nc2N)cc1` the value was 55 µM; for `COc1ccc(Cc2cnc(N)nc2N)cc1OC` [Diaveridine], 34.7 µM; for `Nc1ncc(Cc2cccc(Cl)c2)c(N)n1`, 9.77 µM.

A further assay has as its target T2, Dihydrofolate reductase (Bos taurus, UniProt P00376).
T2 sequence (P00376 whole entry): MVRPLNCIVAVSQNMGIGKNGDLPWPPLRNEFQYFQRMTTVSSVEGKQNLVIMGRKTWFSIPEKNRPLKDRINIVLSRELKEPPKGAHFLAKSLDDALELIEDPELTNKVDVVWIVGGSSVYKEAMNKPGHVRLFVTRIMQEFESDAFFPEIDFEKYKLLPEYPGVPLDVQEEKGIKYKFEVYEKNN
Description: Inhibitory activity against bovine liver dihydrofolate reductase at pH 7.2.
On to `Nc1ncc(Cc2ccc([N+](=O)[O-])cc2)c(N)n1`, for which the affinity corresponds to a Ki of 3.72 µM.
`Nc1ncc(Cc2cccc(C(F)(F)F)c2)c(N)n1` showed a Ki of 1.66 µM.
Same read-out and setting: the value for `COc1ccc(Cc2cnc(N)nc2N)cc1` [5-(4-Methoxy-benzyl)-pyrimidine-2,4-diamine] was 4.47 µM; that for `Nc1ncc(Cc2cccc(Br)c2)c(N)n1` was 1.55 µM.
Same read-out and setting: the value for `Nc1ccc(Cc2cnc(N)nc2N)cc1` was 11 µM; that for `CN(C)c1ccc(Cc2cnc(N)nc2N)cc1` was 6.17 µM.
`Cc1ccc(Cc2cnc(N)nc2N)cc1` yielded an inhibition constant Ki of 5.37 µM.
In the case of `Nc1ncc(Cc2ccc(O)c(O)c2)c(N)n1`, affinity was put at a Ki of 25.7 µM. This Ki lies about 4.8-fold higher than the previous one.
Still for that read-out and setting: the value for `Nc1ncc(Cc2ccc(F)cc2)c(N)n1` was 3.09 µM; that for `COc1ccc(Cc2cnc(N)nc2N)cc1OC` [Diaveridine] was 2.19 µM; that for `Nc1ncc(Cc2ccc(Cl)cc2)c(N)n1` was 2.51 µM.
On the same count and under the same terms, for `Nc1ncc(Cc2cccc(Cl)c2)c(N)n1` the value was 1.59 µM.
Still for that read-out and setting: for `CC(=O)Nc1ccc(Cc2cnc(N)nc2N)cc1[N+](=O)[O-]` the value was 2.82 µM; for `Nc1ncc(Cc2ccc(Br)cc2)c(N)n1`, 3.8 µM.

For a further assay, the target named is T2, Dihydrofolate reductase. Description: Inhibitory activity against bovine liver Dihydrofolate reductase at pH 7.2. A digest of the protocol: (§1)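 DHFR from chicken liver and from bovine liver, each assayed at pH 7.2 by the group's earlier-reported inhibition procedure. Potency is expressed as an apparent inhibition constant, reported as log(1/Ki app).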
`COCCOc1ccc(Cc2cnc(N)nc2N)cc1` showed a Ki of 4.9 µM. In other words, the single-digit micromolar range.
Still for that read-out and setting: the value for `COCCOc1ccc(Cc2cnc(N)nc2N)cc1OCCOC` was 6.76 µM; that for `Nc1ncc(Cc2cc(O)cc(O)c2)c(N)n1` was 407 µM.
The molecule `COCCOc1cccc(Cc2cnc(N)nc2N)c1` gave an inhibition constant Ki of 2.63 µM. This Ki is about 150-fold lower than that of the molecule before.
As to `CCCCCCOc1ccc(Cc2cnc(N)nc2N)cc1`, affinity was put at a Ki of 2.82 µM.
On the same count and under the same terms, the value for `CCCCCCCOc1ccc(Cc2cnc(N)nc2N)cc1` [5-(4-Heptyloxy-benzyl)-pyrimidine-2,4-diamine] was 3.55 µM.
On to `NC(=O)COc1cccc(Cc2cnc(N)nc2N)c1`, for which the affinity corresponds to a Ki of 5.37 µM. Against the preceding molecule, the Ki is about 1.5-fold higher.

The next assay addresses T1, Dihydrofolate reductase. Briefly: Inhibitory activity against chicken Dihydrofolate reductase at pH 7.2. In short, it runs like this: as §1
`COCCOc1cccc(Cc2cnc(N)nc2N)c1` came in with a Ki of 14.8 µM.

A word on the Ki: it is a measure of affinity in units of concentration, obtained from inhibition or displacement. Higher therefore signals lower affinity.
